Source: ChEMBL document CHEMBL1156676, “Peptidyl 3-substituted 1-hydroxyureas as isosteric analogues of succinylhydroxamate MMP inhibitors” (Eur J Med Chem, 2008)
pIC50: −log10 of the molar value. Where a SMILES comes first, the peptide text is derived from it. The star is where a group is joined. Cbz = O=C(OCc1ccccc1)*

Assays:
Matrilysin = molecular target: T1, Matrilysin (Homo sapiens, UniProt P09237); experiment: Inhibition of human recombinant MMP7
T1 sequence (P09237 whole entry): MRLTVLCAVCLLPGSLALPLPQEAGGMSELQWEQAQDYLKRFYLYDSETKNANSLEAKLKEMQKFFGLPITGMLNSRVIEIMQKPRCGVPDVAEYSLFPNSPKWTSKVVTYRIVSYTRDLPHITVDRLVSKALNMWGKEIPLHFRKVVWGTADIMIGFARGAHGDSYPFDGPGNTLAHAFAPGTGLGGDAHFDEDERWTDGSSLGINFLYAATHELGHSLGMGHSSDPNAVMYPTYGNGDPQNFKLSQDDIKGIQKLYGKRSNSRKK
In short: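 MMP-7 proenzyme was APMA-activated (1 mM, 1 h, 37 °C), final 2.4 nM. Incubated 4 h at 25 °C with inhibitor at seven concentrations in Tris 50 mM pH 7.5/NaCl 150 mM/CaCl2 10 mM/Brij 35 0.05%/DMSO 1%. Cleavage of Mca-Lys-Pro-Leu-Gly-Leu-Dpa-Ala-Arg-NH2 was followed fluorimetrically (325/400 nm) every 15 s over 20 min, triplicate.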

[1] = molecular target: Matrix metalloproteinase-9 (Homo sapiens, UniProt P14780); experiment: Inhibition of human recombinant MMP9
In short: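 Pro-MMP-9 activated with APMA 1 mM, 1 h, 37 °C, used at 2.7 nM final. Preincubated 4 h at 25 °C with seven inhibitor concentrations in Tris 50 mM pH 7.5, NaCl 150 mM, CaCl2 10 mM, Brij 35 0.05%, DMSO 1%. Hydrolysis of Mca-Lys-Pro-Leu-Gly-Leu-Dpa-Ala-Arg-NH2 monitored by fluorescence (325/400 nm) every 15 s for 20 min, triplicate.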

[2] = molecular target: 72 kDa type IV collagenase (Homo sapiens, UniProt P08253); experiment: Inhibition of human recombinant MMP2
Interstitial collagenase = molecular target: T2, Interstitial collagenase (Homo sapiens, UniProt P03956); experiment: Inhibition of human recombinant MMP1
T2 sequence (P03956 whole entry): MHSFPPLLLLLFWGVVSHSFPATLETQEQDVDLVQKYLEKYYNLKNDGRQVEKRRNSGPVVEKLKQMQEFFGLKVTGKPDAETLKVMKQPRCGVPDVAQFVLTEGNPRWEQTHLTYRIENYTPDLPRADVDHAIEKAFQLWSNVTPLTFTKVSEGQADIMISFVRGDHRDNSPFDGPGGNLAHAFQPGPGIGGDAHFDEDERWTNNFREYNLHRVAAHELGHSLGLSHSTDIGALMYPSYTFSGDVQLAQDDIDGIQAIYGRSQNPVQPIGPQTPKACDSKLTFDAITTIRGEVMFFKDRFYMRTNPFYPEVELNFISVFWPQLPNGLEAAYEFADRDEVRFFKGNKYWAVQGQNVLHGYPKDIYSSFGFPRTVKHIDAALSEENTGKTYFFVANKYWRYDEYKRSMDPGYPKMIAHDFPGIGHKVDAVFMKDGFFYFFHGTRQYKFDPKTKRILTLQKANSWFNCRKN

Stromelysin-1 = Stromelysin-1 (Homo sapiens, UniProt P08254); experiment: Inhibition of human recombinant MMP3
Neutrophil collagenase = Neutrophil collagenase (Homo sapiens, UniProt P22894); experiment: Inhibition of human recombinant MMP8
Neutrophil collagenase, sequence (P22894 whole entry): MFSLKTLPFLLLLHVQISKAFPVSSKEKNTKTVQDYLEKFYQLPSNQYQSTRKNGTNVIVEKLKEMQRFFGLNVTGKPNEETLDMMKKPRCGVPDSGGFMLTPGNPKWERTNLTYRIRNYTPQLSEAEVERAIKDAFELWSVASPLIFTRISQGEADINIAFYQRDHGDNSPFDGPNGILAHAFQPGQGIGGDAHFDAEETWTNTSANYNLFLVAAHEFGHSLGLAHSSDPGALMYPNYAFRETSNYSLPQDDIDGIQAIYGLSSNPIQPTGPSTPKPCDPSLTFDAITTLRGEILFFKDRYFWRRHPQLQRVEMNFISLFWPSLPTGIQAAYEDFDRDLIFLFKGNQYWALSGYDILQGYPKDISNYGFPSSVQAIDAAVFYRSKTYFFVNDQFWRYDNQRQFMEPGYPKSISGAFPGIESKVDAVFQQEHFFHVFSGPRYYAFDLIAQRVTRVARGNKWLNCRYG

Matrix metalloproteinase-9, sequence (P14780 whole entry): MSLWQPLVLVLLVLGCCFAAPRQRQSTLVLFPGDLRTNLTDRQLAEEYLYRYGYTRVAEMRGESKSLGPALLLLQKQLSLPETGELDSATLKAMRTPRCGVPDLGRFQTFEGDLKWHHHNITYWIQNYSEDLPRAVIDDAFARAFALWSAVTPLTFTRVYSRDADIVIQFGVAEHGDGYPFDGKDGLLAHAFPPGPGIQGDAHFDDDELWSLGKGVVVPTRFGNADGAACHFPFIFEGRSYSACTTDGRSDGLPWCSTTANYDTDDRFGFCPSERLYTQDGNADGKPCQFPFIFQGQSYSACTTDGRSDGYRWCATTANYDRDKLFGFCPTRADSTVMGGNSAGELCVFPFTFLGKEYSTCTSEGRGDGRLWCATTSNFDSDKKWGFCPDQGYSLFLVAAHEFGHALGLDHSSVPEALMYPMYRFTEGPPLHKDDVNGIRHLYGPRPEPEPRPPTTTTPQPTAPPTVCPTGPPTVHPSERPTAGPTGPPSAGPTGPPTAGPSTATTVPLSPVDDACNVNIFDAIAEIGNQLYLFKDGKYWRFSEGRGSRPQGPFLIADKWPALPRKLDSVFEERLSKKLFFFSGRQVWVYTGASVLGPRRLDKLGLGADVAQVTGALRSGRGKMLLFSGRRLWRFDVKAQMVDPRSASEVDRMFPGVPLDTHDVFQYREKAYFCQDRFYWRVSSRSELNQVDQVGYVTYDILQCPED
Stromelysin-1, sequence (P08254 whole entry): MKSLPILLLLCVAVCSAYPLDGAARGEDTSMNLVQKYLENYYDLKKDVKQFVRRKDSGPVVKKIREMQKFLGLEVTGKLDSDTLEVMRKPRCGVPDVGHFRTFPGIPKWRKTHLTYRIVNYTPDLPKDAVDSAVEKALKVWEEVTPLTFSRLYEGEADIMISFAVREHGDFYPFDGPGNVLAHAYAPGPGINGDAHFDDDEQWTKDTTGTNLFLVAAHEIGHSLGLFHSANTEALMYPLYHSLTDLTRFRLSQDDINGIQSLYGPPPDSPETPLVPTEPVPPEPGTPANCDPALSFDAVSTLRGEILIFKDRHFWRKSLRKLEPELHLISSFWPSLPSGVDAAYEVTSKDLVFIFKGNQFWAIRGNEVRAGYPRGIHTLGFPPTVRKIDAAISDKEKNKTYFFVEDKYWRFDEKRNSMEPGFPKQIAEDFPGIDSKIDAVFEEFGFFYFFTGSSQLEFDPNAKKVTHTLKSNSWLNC
72 kDa type IV collagenase, sequence (P08253 whole entry): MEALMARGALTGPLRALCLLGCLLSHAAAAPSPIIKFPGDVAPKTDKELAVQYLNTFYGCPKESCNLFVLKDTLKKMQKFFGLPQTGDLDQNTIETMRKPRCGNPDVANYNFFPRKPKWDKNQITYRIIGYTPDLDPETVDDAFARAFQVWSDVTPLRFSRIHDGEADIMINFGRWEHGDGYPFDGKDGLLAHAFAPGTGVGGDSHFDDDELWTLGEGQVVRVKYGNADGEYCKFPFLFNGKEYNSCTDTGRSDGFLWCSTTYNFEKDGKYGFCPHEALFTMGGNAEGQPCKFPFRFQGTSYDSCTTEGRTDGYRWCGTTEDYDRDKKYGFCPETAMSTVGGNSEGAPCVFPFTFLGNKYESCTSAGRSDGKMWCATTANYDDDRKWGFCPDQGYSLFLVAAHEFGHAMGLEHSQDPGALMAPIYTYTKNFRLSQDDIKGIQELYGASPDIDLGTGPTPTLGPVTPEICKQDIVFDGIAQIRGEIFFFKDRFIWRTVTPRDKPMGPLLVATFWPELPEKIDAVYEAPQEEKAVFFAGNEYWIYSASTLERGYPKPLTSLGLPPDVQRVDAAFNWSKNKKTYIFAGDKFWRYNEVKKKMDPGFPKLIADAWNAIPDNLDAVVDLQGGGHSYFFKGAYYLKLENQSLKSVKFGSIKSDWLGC

| pIC50 (Matrilysin) | pIC50 [1] | pIC50 [2] | pIC50 (Interstitial collagenase) | pIC50 (Stromelysin-1) | pIC50 (Neutrophil collagenase) | SMILES |
| --- | --- | --- | --- | --- | --- | --- |
| 8.08 | 9.42 | – | – | – | – | CNC(=O)[C@H](Cc1ccccc1)NC(=O)[C@@H](CC(=O)NO)CC(C)C |
| < 3.52 | < 3.52 | < 3.52 | – | – | – | CNC(=O)[C@H](Cc1ccccc1)NC(=O)[C@@H](N)CC(C)C |
| < 3.52 | 3.70 | < 3.52 | < 3.52 | < 3.52 | 3.82 | CNC(=O)[C@H](Cc1ccccc1)NC(=O)[C@@H](CC(C)C)NC(=O)NO |
| 5.39 | 6.82 | – | – | – | – | CNC(=O)[C@H](Cc1ccccc1)NC(=O)[C@H](CC(=O)NO)CC(C)C |
| < 3.52 | 4.70 | 4.22 | 3.57 | < 3.52 | 4.15 | CNC(=O)[C@H](Cc1ccccc1)NC(=O)[C@H](CC(C)C)NC(=O)NO |
| < 3.52 | < 3.52 | < 3.52 | < 3.52 | < 3.52 | < 3.52 | CNC(=O)[C@H](Cc1ccccc1)NC(=O)[C@H](N)CC(C)C |
| < 3.52 | < 3.52 | < 3.52 | < 3.52 | < 3.52 | < 3.52 | COC(=O)[C@H](Cc1ccccc1)NC(=O)[C@H](CC(C)C)NC(=O)OCc1ccccc1 (Cbz-Leu-Phe-OMe) |
